In the library only some 2.2% were active in any assay of this set; here they are far more common.
PPC-1+TRAIL kill: compounds killing PPC-1 cancer cells with TRAIL present (potentiator screen, no TRAIL-free arm); PPC-1 cells + TRAIL, ATPLite viability luminescence; cell killing (% activity), % at 4 µM or 5 µM; hit rate 0.41% among 220,000;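 active means cell killing above 50% in the first pass at 4 µM, then a duplicate retest at 5 µM averaging 50% or more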
FLuc act counter: firefly luciferase counter-screen for stimulation assays; activation factor at 10 µM; AID 1027; ATPlite luciferase biochemical, luminescence, 10 min; 0 = ATP-free wells, 1 = DMSO control; 200,000 tested, under 10 active;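 active means luciferase activation factor, scaled between plate controls, of at least 2 with compound at 10 µM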
Target sequence (P08659 whole entry, looked up): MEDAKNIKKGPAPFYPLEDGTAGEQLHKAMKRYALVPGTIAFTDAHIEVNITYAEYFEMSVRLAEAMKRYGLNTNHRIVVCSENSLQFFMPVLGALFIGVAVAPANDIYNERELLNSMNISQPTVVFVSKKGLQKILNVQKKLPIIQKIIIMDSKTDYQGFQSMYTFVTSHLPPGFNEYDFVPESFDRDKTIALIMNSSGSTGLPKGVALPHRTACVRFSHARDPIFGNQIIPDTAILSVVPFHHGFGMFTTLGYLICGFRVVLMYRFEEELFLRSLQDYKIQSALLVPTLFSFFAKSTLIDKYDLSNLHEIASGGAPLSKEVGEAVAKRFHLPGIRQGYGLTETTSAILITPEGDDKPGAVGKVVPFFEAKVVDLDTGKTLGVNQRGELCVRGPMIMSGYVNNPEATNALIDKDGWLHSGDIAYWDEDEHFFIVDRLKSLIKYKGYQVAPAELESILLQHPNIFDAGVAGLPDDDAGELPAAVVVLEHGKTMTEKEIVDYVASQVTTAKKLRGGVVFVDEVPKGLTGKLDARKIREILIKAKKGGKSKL
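System: Luciferase/luciferin detection reagent, cell-free biochemical luciferase assay | Medium: PBS buffer for ATP | Dosing: Test compounds dosed from 2 mM stocks in 100% DMSO | Timing: 10 min at ambient temperature | Signal: Luminescence measurement of luciferase light output | Evaluation: Luciferase activation, seen as luminescence increase over controls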
NF-kB neuron act: compounds increasing NF-kB expression in human neuronal cells | hit rate 1.6% among 190,000 | fold change at 12.5 µM | NF-kB reporter expression; hits give high values | AID 1239; in the data active means fold change above about 3.3
FLuc inhib CS: Photinus pyralis luciferase inhibition counter-screen; hit rate 1.5% among 200,000; inhibition, % at 10 µM; P08659; ATPLite firefly luciferase biochemical luminescence, 10 min;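 active means inhibition above about 50% when tested at 10 µM, limit read from the data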
APP 5'UTR act: activates APP 5'UTR luciferase reporter. SH-SY5Y APP 5'UTR luciferase reporter, luminescence; zero percent = DMSO vehicle wells. hit rate 1% among 190,000. activation, % at 2 µM;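 active means activation above a set limit, based on mean plus 3 SD of controls, cut at about 140% in these data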
C8 TRAIL sens: caspase-8 TRAIL sensitization; hit rate 1% among 360,000; NB7+C8 cells + TRAIL, ATPlite viability luminescence; inhibition (viability loss, TRAIL sensitization), % at 10 µM;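 active means compounds causing at least 50% loss of cell viability in the single-dose screen, relative to plate controls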
A number is an active result; – = inactive; · = not tested or not shown.

SMILES	PPC-1+TRAIL kill	FLuc act counter	NF-kB neuron act	FLuc inhib CS	APP 5'UTR act	C8 TRAIL sens
COc1ccc(OC)c(-c2cc(C(=O)NCCCn3ccnc3)no2)c1	–	–	–	–	–	–
COc1ccc(N2Cc3ccc(OC)c(OC)c3C2=O)cc1	·	·	·	·	·	51
CCN(CC)c1ccc(-c2sc(Nc3ccccc3)n[n+]2-c2ccc(F)cc2)cc1	·	·	·	·	·	–
CC(C)CC(=O)/C(=C\c1ccc(Cl)cc1Cl)n1cncn1	–	–	–	–	–	64
CCC(C)c1ccc2oc(-c3ccc(NC(=O)Cn4cnc5c(=O)n(C)c(=O)n(C)c54)cc3)nc2c1 (stereo unspecified)	–	–	–	–	–	80
O=C(/C=C\Nc1ccc(Br)cc1)c1cccnc1	–	–	8.8	84	210	66
COc1ccccc1CCCNC(=O)C1CCC(=O)N(CCCN2CCCC2=O)C1 (stereo unspecified)	·	·	·	·	·	–
Oc1ccccc1-c1cc(-c2ccccc2Cl)[nH]n1	–	–	8.7	–	231	–
COc1cc(/C=N/Nc2nc3ccccc3s2)ccc1OC(=O)c1ccccc1F	–	–	11.6	–	172.8	–
Cc1cc(C)nc(NS(=O)(=O)c2ccc(NC(=O)C3(c4ccccc4)CCCC3)cc2)n1	–	–	–	–	–	–
C[C@H]1CN=C(N(C)C)N1CCCCc1ccccc1	·	·	·	·	·	–
CC(C)(C)NCCC(O)c1cc(C(F)(F)F)nc2c(C(F)(F)F)cccc12 (stereo unspecified)	·	·	·	·	·	91
Cc1cc(C(=O)COC(=O)c2ccc(O)cc2)c(C)n1Cc1ccco1	–	–	4.4	–	164	–
Cn1c(CNC(=O)c2ccco2)nnc1SCCOc1ccccc1	·	·	·	·	·	–
CC(C)=CC(=O)Nc1ccc(Cl)cc1	–	–	3.3	–	183.8	–
COC(=O)c1cc(NS(=O)(=O)c2ccc(C)c3ccccc23)ccc1N1CCOCC1	–	·	·	·	·	–
C=CCn1c(=O)[nH]c2cc(C(=O)N3CC=C(c4ccccc4)CC3)ccc2c1=O	–	–	–	–	–	–
CC[C@]1(C(=O)OC)[C@H]2C(=O)N(Cc3ccccc3)C(=O)[C@H]2[C@H]2CN=C(SC)N21	·	·	·	·	·	–
c1ccc(C2=Nc3ccccc3OC2)cc1	–	–	4.78	–	–	–
O=C(NCCC(=O)N(Cc1ccco1)Cc1cccs1)c1ccc([N+](=O)[O-])cc1	·	·	·	·	·	–
Cc1ccc(S(=O)(=O)N2CCN(Cc3ccco3)CC2)c(C)c1	·	·	·	·	·	–
Cc1cc(NCCCn2ccnc2)n2ncc(-c3ccc(Cl)cc3)c2n1	–	–	–	–	253	54
COc1ccc(C=C2C=C(C(C)(C)C)C(=O)C(C(C)(C)C)=C2)cc1OC	·	·	·	·	·	87
O=C(Nc1nnc(-c2ccco2)s1)c1ccccc1	–	–	4.17	–	161.2	–
CC(OC(=O)Cn1cnc2c1c(=O)n(C)c(=O)n2C)C(=O)NC(C)c1ccc(Cl)cc1Cl (stereo unspecified)	·	·	·	·	·	–
SMILES	PPC-1+TRAIL kill	FLuc act counter	NF-kB neuron act	FLuc inhib CS	APP 5'UTR act	C8 TRAIL sens
CC1(C)CC(=O)c2c(O)cc(OCc3ccc(Br)cc3)cc2O1	–	–	–	–	139	–
Cc1ccc(-c2ccc(=O)n(Cc3c(F)cccc3Cl)n2)cc1	·	·	·	·	·	–
CSc1ccccc1C(=O)Nc1ccc2c(c1)OCCO2	–	–	–	–	–	–
O=C(CSc1nnc(-c2c[nH]c3ccccc23)o1)N(Cc1ccccc1)c1ccc(F)cc1	–	–	–	–	–	–
COc1cccc(C(=O)Nc2cccc(-c3ccc(N4CCOCC4)nn3)c2)c1	·	·	·	·	·	–
COc1ccc(C(=S)Nc2ccc(N(C)C)cc2)cc1	–	–	5.4	–	170	–
CCc1nc2ccc(C(=O)NCCOc3ccc(OC)cc3)cn2c1N(C)Cc1nccn1C	·	·	·	·	·	–
Cc1ccc(N(CC(=O)N2CCN(Cc3ccccc3)CC2)S(C)(=O)=O)cc1C	·	·	·	·	·	–
CCCCc1ccc(NC(=O)C(=O)NCCN2CCN(C(=O)c3ccc([N+](=O)[O-])cc3)CC2)cc1	·	·	·	·	·	–
CC(=O)N1CCCc2cc(S(=O)(=O)N3CCCC(C(=O)Nc4cccc(C)c4)C3)ccc21 (stereo unspecified)	·	·	·	·	·	–
COCCCNC1=C(C#N)C(=O)NC2(CCCC2)S1	·	·	·	·	·	–
Cc1cccc(C(=O)Nc2ccc(O)cc2C(=O)O)c1	–	–	–	–	–	–
Cc1sc2ncnc(SCC(=O)N3c4ccccc4Sc4ccc(Cl)cc43)c2c1C	–	–	–	–	–	–
COc1ccc(/C=C2\CC/C(=C\c3ccc(OC)c(OC)c3)C2=O)cc1OC	–	–	–	66	–	64
COc1cc(/C=N/Nc2ccccc2[N+](=O)[O-])ccc1OC(=O)c1ccccc1F	–	–	–	–	192.7	–
COc1cccc(N/C=C/c2onc(C)c2[N+](=O)[O-])c1	–	–	–	–	146	–
CC(=O)OC(/C(O)=C(\C#N)c1nc2ccccc2[nH]1)c1ccccc1 (stereo unspecified)	–	–	3.6	–	–	–
N/C(=N\OC(=O)/C=C/c1ccc(Br)cc1)c1ccccn1	–	–	3.9	–	188	–
C/C(=N\N=C1\NC(=O)C(CC(=O)Nc2ccccc2F)S1)C1CCCCC1 (stereo unspecified)	·	·	·	·	·	–
Cc1cccc(/C(N)=N/OC(=O)c2ccc(Br)o2)c1	–	–	–	66.9	–	–
C=CCOC(=O)c1sc(NC(=O)c2ccco2)nc1C	–	–	–	57.6	–	50.3
CCOC(=O)c1sc(=NC(=O)c2ccccc2)n(C)c1C	–	–	6.7	68	180	–
Cc1cccc(C(=O)N/N=C/c2ccccn2)c1	–	–	–	51	–	–
CCOC(=O)c1sc(NC(=O)c2ccc(S(=O)(=O)N(C)C)cc2)cc1C	–	–	–	–	–	–
COc1ccc(-c2cc(=O)oc3c(O)c(O)ccc23)cc1	·	·	·	·	·	–
SMILES	PPC-1+TRAIL kill	FLuc act counter	NF-kB neuron act	FLuc inhib CS	APP 5'UTR act	C8 TRAIL sens
CCN1CCN(S(=O)(=O)c2c(C)[nH]c(C)c2C(=O)N2CCCCC2)CC1	·	·	·	·	·	–
COc1ccccc1/C=N/OC(=O)c1ccc(C)cc1	–	–	–	71.2	–	–
Oc1[nH]c2ccccc2c1N=Nc1nc2ccccc2s1	–	–	3.7	54	·	–
CCCCOC(=O)Nc1ccc(N2CCCCC2)cc1	–	–	6.14	–	–	–
COc1cccc(-c2sc3ccc(OC)cc3c2C#CCCO)c1	·	·	·	·	·	–
O=C(Nc1ccc(NC(=O)c2ccco2)nc1)c1ccccn1	–	–	–	61	–	–
O=S(=O)(/N=C(\c1ccc(F)cc1)N1CCOCC1)c1ccccc1	·	·	·	·	·	–
COc1ccc(C(=O)Nc2nnc(SCC(=O)NC3CC3)s2)cc1	·	·	·	·	·	78.4
Cc1ccc(NC(=O)C2CC2c2ccccc2)c([N+](=O)[O-])c1 (stereo unspecified)	·	·	·	·	·	–
COc1cccc(C=C2Cc3ccccc3C2=O)c1	·	·	·	·	·	–
Cc1oc2c(c1C(=O)c1ccc(Cl)cc1)C(=O)C(=O)c1ccccc1-2	–	–	–	–	–	94
CCC(=O)Nc1cccc(C(=O)/C=C/c2ccccc2)c1	–	–	8.75	–	–	–
CC(C)=CC(=O)Nc1ccc2c(c1)OCO2	–	–	4.53	51.1	–	–
Brc1ccc(/C=C/C=N/Nc2nc3ccccc3s2)cc1	–	–	–	–	–	–
O=C(NCc1ccccc1F)c1ccc2c(c1)OCO2	–	–	–	–	–	–

High-throughput results as filed in PubChem.
